The term MIC denotes the least concentration at which growth counts as inhibited. Low readings indicate greater potency, high ones weaker potency. Broadly, the EC50 is the concentration that produces a half-maximal response.

Each structure is given as a SMILES string. In brackets after ≈: the same amount, converted by molar mass.

These results are taken from ChEMBL document CHEMBL4038263, “Flavonoids from Erythrina schliebenii” (J Nat Prod, 2017).

In assay [1] the test system is Mycobacterium tuberculosis. In words: Antimycobacterial activity against Mycobacterium tuberculosis H37Rv. The format is functional. The method, boiled down: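 Read-out is the minimum inhibitory concentration (MIC). Crude extracts are expressed in μg mL−1 and isolated constituents in μM. Isonicotinylhydrazine and rifampicin served as reference controls.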
The test system of assay [2] is MDA-MB-231. Nature of the assay: Cytotoxicity against human MDA-MB-231 cells. The format is functional, cell-based.

In the case of `COc1ccc(-c2coc3cc(O)cc(O)c3c2=O)cc1OC`, the minimal inhibitory concentration (MIC) in assay [1] is 102 µM (≈ 32 µg/mL). The compound also showed an EC50 in assay [2] of 31.8 µM.
As to `COc1ccc(/C=C/C(=O)c2c(O)cc(OC)c(OC)c2OC)cc1`, inhibition of growth in assay [1] (MIC) required 92.9 µM (≈ 32 µg/mL). The compound further had an EC50 in assay [2] of 291 µM.
The matching figures for `COc1ccc(-c2coc3cc(O)cc(O)c3c2=O)cc1CC=C(C)C`: 36.9 µM (≈ 13 µg/mL) and 27.9 µM.
In assay [1], `COc1cc(-c2coc3cc(O)cc(O)c3c2=O)cc(OC)c1OC` gave an MIC of 93 µM (≈ 32 µg/mL). This compound gave an EC50 in assay [2] of 29 µM.
The matching figures for `COc1ccc([C@@H]2CC(=O)c3c(cc(OC)c(OC)c3OC)O2)cc1`: 92.9 µM (≈ 32 µg/mL) and 291 µM.
On to `COc1cc(OC)c([C@@H]2COc3cc4c(c(O)c3C2=O)C=CC(C)(C)O4)cc1OC`, for which, in assay [1], the minimal inhibitory concentration (MIC) was 67.6 µM (≈ 27.9 µg/mL). The same compound came in with an EC50 in assay [2] of 58 µM.
The matching figures for `COc1c(O)cc(-c2coc3cc(O)cc(O)c3c2=O)cc1CC=C(C)C`: 86.9 µM (≈ 32 µg/mL) and 77 µM.
The compound `COc1cc(-c2coc3cc(O)cc(O)c3c2=O)cc(CC=C(C)C)c1OC` showed an MIC in assay [1] of 77.2 µM (≈ 29.5 µg/mL). Moreover, in assay [2], the EC50 was determined as 49.4 µM.
As for `C=C(C)/C=C/c1cc(-c2coc3cc(O)cc(O)c3c2=O)cc(O)c1OC`, in assay [1], the lowest concentration to inhibit growth (MIC) was 87.4 µM (≈ 32 µg/mL). Moreover, a half-maximal effect in assay [2] (EC50) was put at 13 µM.
`COc1cc(OC)c(C2COc3cc(O)cc(O)c3C2=O)cc1OC` (stereo not given) showed an MIC in assay [1] of 92.5 µM (≈ 32 µg/mL). Also, it took 275 µM to reach a half-maximal effect in assay [2] (EC50).
In turn, `COc1cc2c(cc1CC=C(C)C)[C@@H]1Oc3cc(O)ccc3[C@@H]1CO2` came in with a minimal inhibitory concentration (MIC) in assay [1] of 90.8 µM (≈ 30.7 µg/mL).
Compound `CC1(C)C=Cc2c(cc3occ(-c4ccc(O)cc4O)c(=O)c3c2O)O1` returned an MIC in assay [1] of 90.9 µM (≈ 32 µg/mL). This compound showed an EC50 in assay [2] of 16.9 µM.
The like results for `COc1c(CC=C(C)C)cc([C@@H]2CC(=O)c3c(O)cc(O)cc3O2)cc1CC=C(C)C` were, in that order, 49.5 µM (≈ 20.9 µg/mL) and 21.6 µM.
`COc1ccc(-c2cc(=O)c3c(OC)c(OC)c(OC)cc3o2)cc1` displayed an MIC in assay [1] of 93.5 µM (≈ 32 µg/mL). The compound also had an EC50 in assay [2] of 292 µM.
In turn, `CC(C)=CCc1cc([C@@H]2CC(=O)c3c(O)cc(O)cc3O2)cc(CC=C(C)C)c1O` [ABYSSINONE V] yielded an MIC in assay [1] of 78.3 µM (≈ 32 µg/mL).
As to `COc1ccc([C@@H]2CC(=O)c3c(cc(OC)c(O)c3OC)O2)cc1` [HAMILTONE A], the MIC in assay [1] is 96.9 µM (≈ 32 µg/mL). The EC50 in assay [2] was 201 µM.
Turning to `NNC(=O)c1ccncc1` [ISONIAZID], the MIC in assay [1] came to 0.3 µM (≈ 0.0411 µg/mL).
Turning to `C=C(C)[C@@H]1CC[C@]2(C)CC[C@]3(C)[C@H](CC[C@@H]4[C@@]5(C)CC[C@H](O)C(C)(C)[C@@H]5CC[C@]43C)[C@@H]12` [LUPEOL], the 50% effective concentration (EC50) in assay [2] turned out to be 209 µM.
Regarding `CO[C@H]1/C=C/O[C@@]2(C)Oc3c(C)c(O)c4c(O)c(c(/C=N/N5CCN(C)CC5)c(O)c4c3C2=O)NC(=O)/C(C)=C\C=C\[C@H](C)[C@H](O)[C@@H](C)[C@@H](O)[C@@H](C)[C@H](OC(C)=O)[C@@H]1C` [RIFAMPIN], in assay [1], the MIC was 0.09 µM (≈ 0.0741 µg/mL).
As for `COc1ccc(-c2cc(=O)c3c(OC)c(OC)c(OC)cc3o2)cc1OC` [SINENSETIN], the MIC in assay [1] came out at 85.9 µM (≈ 32 µg/mL). This compound also had an EC50 in assay [2] of 269 µM.
